Experimental data from ChEMBL document CHEMBL4390647, “Efficient click chemistry towards novel 1H-1,2,3-triazole-tethered 4H-chromene-d-glucose conjugates: Design, synthesis and evaluation of in vitro antibacterial, MRSA and antifungal activities” (Eur J Med Chem, 2019).
Converted amounts (≈) assume the structure as drawn.

Assays:
Candida albicans [1] = assay: Antifungal activity against Candida albicans ATCC 1912 after 24 to 48 hrs by broth microdilution method; format: functional
Candida albicans [2] = assay: Antifungal activity against Candida albicans ATCC 1905 after 24 to 48 hrs by broth microdilution method; format: functional
Candida albicans [3] = assay: Antifungal activity against Candida albicans SUCC 2303 after 24 to 48 hrs by broth microdilution method; format: functional
Candida albicans [4] = assay: Antifungal activity against Candida albicans SUCC 625 after 24 to 48 hrs by broth microdilution method; format: functional
Aspergillus flavus [5] = assay: Antifungal activity against Aspergillus flavus ATCC 64025 after 24 to 48 hrs by broth microdilution method; format: functional
Pseudomonas aeruginosa = assay: Antibacterial activity against Pseudomonas aeruginosa […] measured after 18 to 20 hrs by microbroth dilution method; format: functional
Outline: (§1)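 Inoculum from a 4–6-h broth adjusted to 0.5 McFarland, final 5 × 10⁵ CFU/mL. Incubation at 35°C for 18–20 h. MIC taken as the lowest concentration giving complete inhibition of visible growth; three experiments.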

Candida albicans [6] = assay: Antifungal activity against Candida albicans ATCC 7754 after 72 hrs by agar dilution method; format: functional; conditions: ATCC 7754, 72 h
Outline: (§2)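 Agar dilution on Sabouraud dextrose agar, with compounds at […] to 0.78 μM in twofold steps. Fungal suspensions at 10 CFU/mL as printed were applied to the compound-containing plates. Incubation at 35°C; MIC read after 72 h. Three experiments.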

[7] = Cytotoxicity against mouse RAW264.7 cells assessed as growth inhibition at 50 ug/mL after 120 hrs by MTT assay relative to control; format: cell-based; conditions: read-out: GI
Outline: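 RAW 264.7 mouse macrophages were seeded at 25,000 cells/well and left to attach overnight. Compound in DMSO was added from a 200× concentrate, in duplicate wells, to a 50 μg/mL test level; DMSO served as control. Exposure 120 h at 37°C in 5% CO₂. MTT (4 mg/mL in PBS) was added for 4 h, formazan dissolved in DMSO, and absorbance read at 560 nm. Viability expressed as % of untreated cells, mean ± SE of at least three independent experiments.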

Bacillus subtilis = assay: Antibacterial activity against Bacillus subtilis ATCC 11774 after 18 to 20 hrs by microbroth dilution method; format: functional; outline: as §1
Staphylococcus aureus [8] = assay: Antibacterial activity against Staphylococcus aureus MRSA198 clinical isolate-3 measured after 18 to 20 hrs by microbroth dilution method; format: functional; conditions: MRSA198 isolate-3
Saccharomyces cerevisiae = assay: Antifungal activity against Saccharomyces cerevisiae SH 20 after 72 hrs by agar dilution method; format: functional; conditions: SH 20, 72 h; outline: as §2
[9] = test system: Staphylococcus epidermidis; assay: Antibacterial activity against Staphylococcus epidermidis ATCC 12228 after 18 to 20 hrs by microbroth dilution method; format: functional; outline: as §1
Aspergillus flavus [10] = assay: Antifungal activity against Aspergillus flavus ATCC 204304 measured after 72 hrs by agar dilution method; format: functional; conditions: ATCC 204304, 72 h; outline: as §2
Staphylococcus aureus [11] = assay: Antibacterial activity against Staphylococcus aureus ATCC 11632 after 18 to 20 hrs by microbroth dilution method; format: functional; outline: as §1
Salmonella typhimurium = assay: Antibacterial activity against Salmonella typhimurium ATCC 14028 measured after 18 to 20 hrs by microbroth dilution method; format: functional, Salmonella enterica subsp. enterica serovar Typhimurium; conditions: Salmonella enterica; outline: as §1
Aspergillus niger [12] = assay: Antifungal activity against Aspergillus niger ATCC 439 measured after 72 hrs by agar dilution method; format: functional; conditions: ATCC 439, 72 h; outline: as §2
Staphylococcus aureus [13] = assay: Antibacterial activity against Staphylococcus aureus MRSA198 clinical isolate-2 measured after 18 to 20 hrs by microbroth dilution method; format: functional; conditions: MRSA198 isolate-2
Staphylococcus aureus [14] = assay: Antibacterial activity against Staphylococcus aureus MRSA198 clinical isolate-1 measured after 18 to 20 hrs by microbroth dilution method; format: functional; conditions: MRSA198 isolate-1
Escherichia coli = assay: Antibacterial activity against Escherichia coli ATCC 25922 measured after 18 to 20 hrs by microbroth dilution method; format: functional; outline: as §1
Klebsiella pneumoniae = assay: Antibacterial activity against measured after Klebsiella pneumoniae ATCC 4352 measured after 18 to 20 hrs by microbroth dilution method; format: functional; outline: as §1
Candida albicans [15] = assay: Antifungal activity against Candida albicans NCIM3471 by standard agar method; format: functional
Aspergillus niger [16] = assay: Antifungal activity against Aspergillus niger NCIM1196 by standard agar method; format: functional
[17] = Antioxidant activity assessed as DPPH radical scavenging activity measured after 30 mins by spectrophotometric method; format: functional

SMILES	MIC (Pseudomonas aeruginosa) [µM]	MIC (Candida albicans [6]) [µM]	inhibition at 120 h, 50 ug/mL [7] [%]	MIC (Bacillus subtilis) [µM]	MIC (Staphylococcus aureus [8]) [µM]	MIC (Saccharomyces cerevisiae) [µM]	MIC [9] [µM]	MIC (Aspergillus flavus [10]) [µM]	MIC (Staphylococcus aureus [11]) [µM]	MIC (Salmonella typhimurium) [µM]	MIC (Aspergillus niger [12]) [µM]	MIC (Staphylococcus aureus [13]) [µM]	MIC (Staphylococcus aureus [14]) [µM]	MIC (Escherichia coli) [µM]	MIC (Klebsiella pneumoniae) [µM]	also measured
N#CC1=C(N)Oc2ccc3ccccc3c2C1c1ccccc1 (centres undefined)	–	–	–	–	–	–	–	–	–	–	–	–	–	–	–	MIC (Candida albicans [1]): > 1 µg/mL; MIC (Candida albicans [2]): > 1 µg/mL; MIC (Candida albicans [3]): > 1 µg/mL; MIC (Candida albicans [4]): > 1 µg/mL; MIC (Aspergillus flavus [5]): > 1 µg/mL
CC(=O)OC[C@H]1O[C@@H](n2cc(COc3ccc4c(c3)OC(N)=C(C#N)C4c3ccc(Br)cc3)nn2)[C@H](OC(C)=O)[C@@H](OC(C)=O)[C@@H]1OC(C)=O (some centres undefined)	25 (≈ 18.9 µg/mL)	3.12 (≈ 2.35 µg/mL)	25.3	200 (≈ 151 µg/mL)	12.5 (≈ 9.43 µg/mL)	1.56 (≈ 1.18 µg/mL)	100 (≈ 75.5 µg/mL)	200 (≈ 151 µg/mL)	25 (≈ 18.9 µg/mL)	200 (≈ 151 µg/mL)	3.12 (≈ 2.35 µg/mL)	12.5 (≈ 9.43 µg/mL)	12.5 (≈ 9.43 µg/mL)	100 (≈ 75.5 µg/mL)	200 (≈ 151 µg/mL)	–
COc1cccc(C2C(C#N)=C(N)Oc3cc(OCc4cn([C@@H]5O[C@H](COC(C)=O)[C@@H](OC(C)=O)[C@H](OC(C)=O)[C@H]5OC(C)=O)nn4)ccc32)c1OC (some centres undefined)	12.5 (≈ 9.2 µg/mL)	100 (≈ 73.6 µg/mL)	31.1	12.5 (≈ 9.2 µg/mL)	12.5 (≈ 9.2 µg/mL)	200 (≈ 147 µg/mL)	25 (≈ 18.4 µg/mL)	25 (≈ 18.4 µg/mL)	12.5 (≈ 9.2 µg/mL)	12.5 (≈ 9.2 µg/mL)	25 (≈ 18.4 µg/mL)	12.5 (≈ 9.2 µg/mL)	12.5 (≈ 9.2 µg/mL)	200 (≈ 147 µg/mL)	25 (≈ 18.4 µg/mL)	–
COc1ccccc1C1C(C#N)=C(N)Oc2cc(OCc3cn([C@@H]4O[C@H](COC(C)=O)[C@@H](OC(C)=O)[C@H](OC(C)=O)[C@H]4OC(C)=O)nn3)ccc21 (some centres undefined)	3.12 (≈ 2.2 µg/mL)	200 (≈ 141 µg/mL)	22.1	–	200 (≈ 141 µg/mL)	100 (≈ 70.6 µg/mL)	6.25 (≈ 4.41 µg/mL)	400 (≈ 282 µg/mL)	50 (≈ 35.3 µg/mL)	6.25 (≈ 4.41 µg/mL)	1.56 (≈ 1.1 µg/mL)	400 (≈ 282 µg/mL)	400 (≈ 282 µg/mL)	400 (≈ 282 µg/mL)	3.12 (≈ 2.2 µg/mL)	–
CCOC(=O)c1cc2ccc(OCc3cn(Cc4ccc(F)cc4)nn3)cc2oc1=O	–	–	–	–	–	–	–	–	–	–	–	–	–	–	–	MIC (Candida albicans [15]): 12.5 µg/mL (≈ 29.5 µM); MIC (Aspergillus niger [16]): 25 µg/mL (≈ 59 µM)
CC(=O)OC[C@H]1O[C@@H](n2cc(COc3ccc4c(c3)OC(N)=C(C#N)C4c3ccccc3)nn2)[C@H](OC(C)=O)[C@@H](OC(C)=O)[C@@H]1OC(C)=O (some centres undefined)	200 (≈ 135 µg/mL)	100 (≈ 67.6 µg/mL)	22.9	400 (≈ 270 µg/mL)	200 (≈ 135 µg/mL)	12.5 (≈ 8.45 µg/mL)	25 (≈ 16.9 µg/mL)	100 (≈ 67.6 µg/mL)	200 (≈ 135 µg/mL)	3.12 (≈ 2.11 µg/mL)	6.25 (≈ 4.22 µg/mL)	400 (≈ 270 µg/mL)	400 (≈ 270 µg/mL)	400 (≈ 270 µg/mL)	400 (≈ 270 µg/mL)	–
CCOC(=O)c1cc2ccc(OCc3cn(Cc4ccc([N+](=O)[O-])cc4)nn3)cc2oc1=O	–	–	–	–	–	–	–	–	–	–	–	–	–	–	–	IC50 [17]: 15 µg/mL (≈ 33.3 µM)
CC(=O)OC[C@H]1O[C@@H](n2cc(COc3ccc4c(c3)OC(N)=C(C#N)C4c3cccc(Cl)c3)nn2)[C@H](OC(C)=O)[C@@H](OC(C)=O)[C@@H]1OC(C)=O (some centres undefined)	25 (≈ 17.8 µg/mL)	12.5 (≈ 8.88 µg/mL)	17.2	6.25 (≈ 4.44 µg/mL)	1.56 (≈ 1.11 µg/mL)	3.12 (≈ 2.22 µg/mL)	12.5 (≈ 8.88 µg/mL)	200 (≈ 142 µg/mL)	1.56 (≈ 1.11 µg/mL)	6.25 (≈ 4.44 µg/mL)	12.5 (≈ 8.88 µg/mL)	6.25 (≈ 4.44 µg/mL)	3.12 (≈ 2.22 µg/mL)	6.25 (≈ 4.44 µg/mL)	3.12 (≈ 2.22 µg/mL)	–
COc1ccc(C2C(C#N)=C(N)Oc3cc(OCc4cn([C@@H]5O[C@H](COC(C)=O)[C@@H](OC(C)=O)[C@H](OC(C)=O)[C@H]5OC(C)=O)nn4)ccc32)cc1OC (some centres undefined)	12.5 (≈ 9.2 µg/mL)	6.25 (≈ 4.6 µg/mL)	21.9	25 (≈ 18.4 µg/mL)	50 (≈ 36.8 µg/mL)	25 (≈ 18.4 µg/mL)	1.56 (≈ 1.15 µg/mL)	3.12 (≈ 2.3 µg/mL)	25 (≈ 18.4 µg/mL)	400 (≈ 294 µg/mL)	200 (≈ 147 µg/mL)	50 (≈ 36.8 µg/mL)	25 (≈ 18.4 µg/mL)	6.25 (≈ 4.6 µg/mL)	25 (≈ 18.4 µg/mL)	–
CC(=O)OC[C@H]1O[C@@H](n2cc(COc3ccc4c(c3)OC(N)=C(C#N)C4c3ccc(Cl)cc3)nn2)[C@H](OC(C)=O)[C@@H](OC(C)=O)[C@@H]1OC(C)=O (some centres undefined)	3.12 (≈ 2.22 µg/mL)	6.25 (≈ 4.44 µg/mL)	25.1	400 (≈ 284 µg/mL)	100 (≈ 71 µg/mL)	1.56 (≈ 1.11 µg/mL)	200 (≈ 142 µg/mL)	25 (≈ 17.8 µg/mL)	50 (≈ 35.5 µg/mL)	12.5 (≈ 8.88 µg/mL)	50 (≈ 35.5 µg/mL)	200 (≈ 142 µg/mL)	200 (≈ 142 µg/mL)	1.56 (≈ 1.11 µg/mL)	12.5 (≈ 8.88 µg/mL)	–
Cc1cc(C(C)(C)C)c(O)c(C(C)(C)C)c1 [BUTYLATED HYDROXYTOLUENE]	–	–	–	–	–	–	–	–	–	–	–	–	–	–	–	IC50 [17]: 16.47 µg/mL (≈ 74.7 µM)
OC(Cn1cncn1)(Cn1cncn1)c1ccc(F)cc1F [FLUCONAZOLE]	–	0.78 (≈ 0.239 µg/mL)	–	–	–	0.78 (≈ 0.239 µg/mL)	–	0.78 (≈ 0.239 µg/mL)	–	–	1.56 (≈ 0.478 µg/mL)	–	–	–	–	MIC (Candida albicans [15]): 12.5 µg/mL (≈ 40.8 µM); MIC (Aspergillus niger [16]): 12.5 µg/mL (≈ 40.8 µM)
